Laboratory results reported in publication PMC8880306 (Journal of medicinal chemistry, 2021).
Residue numbers refer to the chain shown, from its start.

Key:
[1] = Oral bioavailability of ARD-61 in mice; assay type: in vivo; settings: mice (data not shown)
[2] = Oral exposure; assay type: in vivo, mice; settings: male, SCID, mouse, plasma, 10 mg/kg
Summary of the method: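 Non-tumour-bearing male SCID mice were given single oral gavage at 10 mg/kg in 100% PEG200. Three mice per time point were sacrificed at 1, 3 and 6 h. 300 μL blood was taken per animal and centrifuged at 15000 rpm for 10 min. Plasma was stored at −80 °C and quantified by validated LC-MS/MS. Values are mean ± SD.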

[3] = target: T1, AR protein (Homo sapiens, UniProt P10275); test: Western blotting of AR protein in VCaP cells; assay type: cell-based; settings: for time within which AR protein level is effectively reduced / treatment time for near-complete AR depletion: VCaP cell line
T1 sequence (P10275 1-920): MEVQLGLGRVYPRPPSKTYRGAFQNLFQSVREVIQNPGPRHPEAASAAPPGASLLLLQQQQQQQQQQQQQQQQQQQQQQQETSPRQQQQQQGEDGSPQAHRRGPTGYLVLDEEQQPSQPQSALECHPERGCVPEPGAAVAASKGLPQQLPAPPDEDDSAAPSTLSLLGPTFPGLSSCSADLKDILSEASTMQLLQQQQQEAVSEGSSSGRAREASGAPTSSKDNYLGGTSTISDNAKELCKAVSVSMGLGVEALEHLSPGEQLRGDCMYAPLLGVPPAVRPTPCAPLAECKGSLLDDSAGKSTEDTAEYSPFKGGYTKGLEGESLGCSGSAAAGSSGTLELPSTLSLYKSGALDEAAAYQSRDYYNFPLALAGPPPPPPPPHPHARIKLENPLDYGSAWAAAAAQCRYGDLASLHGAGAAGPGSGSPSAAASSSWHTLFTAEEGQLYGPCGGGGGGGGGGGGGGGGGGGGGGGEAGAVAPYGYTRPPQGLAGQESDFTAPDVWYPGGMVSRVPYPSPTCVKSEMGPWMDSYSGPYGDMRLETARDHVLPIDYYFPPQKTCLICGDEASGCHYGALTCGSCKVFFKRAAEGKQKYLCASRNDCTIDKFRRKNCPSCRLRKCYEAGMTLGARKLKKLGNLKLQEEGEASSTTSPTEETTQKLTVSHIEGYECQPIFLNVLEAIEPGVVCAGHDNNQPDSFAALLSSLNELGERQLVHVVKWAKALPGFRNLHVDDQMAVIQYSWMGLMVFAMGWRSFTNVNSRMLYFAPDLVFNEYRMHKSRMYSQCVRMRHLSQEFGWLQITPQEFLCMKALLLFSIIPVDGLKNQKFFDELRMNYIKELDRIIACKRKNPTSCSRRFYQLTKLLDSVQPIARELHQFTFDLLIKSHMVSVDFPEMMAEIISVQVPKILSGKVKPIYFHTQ

[4] = target: T2, AR protein (AR T878A mutation) (Homo sapiens, UniProt P10275, T878A); test: Western blotting of AR protein in LNCaP cells; assay type: cell-based; settings: LNCaP cell line
T2 sequence (P10275 1-920 T878A): T1 sequence (P10275 1-920) with T878A

[5] = target: T1, AR protein; test: Pharmacodynamics: Western blot of AR protein in VCaP xenograft tumors; assay type: in vivo, mice
[6] = Drug concentrations in plasma and VCaP tumor tissue in SCID mice; assay type: in vivo; settings: VCaP tumor tissue, single 20 mg/kg PO, 6 h
Summary of the method: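 Male CB17 SCID mice carried subcutaneous VCaP xenografts (5 × 10^6 cells in 5 mg/mL Matrigel). At approximately 200 mm3 tumour volume, mice received single 20 mg/kg oral gavage in 100% PEG200. Plasma and tumour were taken at 6 and 24 h, three mice per time point. Tumours were frozen, ground in liquid nitrogen, homogenised in water:acetonitrile 4:1 at 4 °C, acetonitrile-precipitated, then assayed by validated LC-MS/MS.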

[7] = tested on: VCaP xenograft tumor; test: Antitumor activity in the VCaP xenograft tumor model; assay type: in vivo; settings: all dose levels, daily oral, entire 21 day experiment, SCID mice
[8] = single oral administration 20 mg/kg, 6 h
[9] = single oral administration 20 mg/kg, 24 h

SMILES	time within which AR protein level is effectively reduced [3] [h]	treatment time for near-complete AR depletion [3] [h]	time within which AR protein level is effectively reduced [4] [h]	treatment time for near-complete AR depletion [4] [h]	reduction of AR protein level in VCaP tumor tissue [5, 8]	reduction of AR protein level in VCaP tumor tissue [5, 9]	also measured
Cc1cc([C@H](C(=O)N2C[C@H](O)C[C@H]2C(=O)N[C@@H](CC(=O)N2CCC(N3CCC(C#Cc4ccc(C(=O)NC5C(C)(C)C(Oc6ccc(C#N)c(Cl)c6)C5(C)C)cc4)CC3)CC2)c2ccc(-c3scnc3C)cc2)C(C)C)on1 (stereo partly shown) [ARD-61]	–	–	–	–	–	–	oral bioavailability [1]: no oral bioavailability
CC1(C)[C@H](NC(=O)c2ccc(N3CCN(CCNc4ccc5c(c4)C(=O)N(C4CCC(=O)NC4=O)C5=O)CC3)cc2)C(C)(C)[C@H]1Oc1ccc(C#N)c(Cl)c1 (stereo partly drawn) [Compound 16, N-((1R,3R)-3-(3-Chloro-4-cyanophenoxy)-2,2,4,4-tetramethylcyclobutyl)-4-(4-(2-((2-(2,6-dioxopiperidin-3-yl)-1,3-dioxoisoindolin-5-yl)amino)ethyl)piperazin-1-yl)benzamide]	–	–	–	–	–	–	concentration at 1 h [2]: 1600 nM; concentration at 3 h [2]: 1200 nM; concentration at 6 h [2]: 800 nM
CC1(C)[C@H](NC(=O)c2ccc(N3CCN(CC4CN(c5ccc6c(c5)C(=O)N(C5CCC(=O)NC5=O)C6=O)C4)CC3)cc2)C(C)(C)[C@H]1Oc1ccc(C#N)c(Cl)c1 (stereo partly drawn) [Compound 26, N-((1R,3R)-3-(3-Chloro-4-cyanophenoxy)-2,2,4,4-tetramethylcyclobutyl)-4-(4-((1-(2-(2,6-dioxopiperidin-3-yl)-1,3-dioxoisoindolin-5-yl)azetidin-3-yl)methyl)piperazin-1-yl)benzamide]	≤ 3	6	≤ 3	6	modest effect	effective in reducing the levels of AR protein	–
CC1(C)[C@H](NC(=O)c2ccc(N3CCN(C4CCN(c5ccc6c(c5)C(=O)N(C5CCC(=O)NC5=O)C6=O)CC4)CC3)cc2)C(C)(C)[C@H]1Oc1ccc(C#N)c(Cl)c1 (stereo partly drawn) [Compound 27, N-((1R,3R)-3-(3-Chloro-4-cyanophenoxy)-2,2,4,4-tetramethylcyclobutyl)-4-(4-(1-(2-(2,6-dioxopiperidin-3-yl)-1,3-dioxoisoindolin-5-yl)piperidin-4-yl)piperazin-1-yl)benzamide]	≤ 3	6	≤ 3	6	only modestly	only modestly	tumor concentration (mean ± SD) [6]: 0.3148 ± 0.0937 µg/kg
CC1(C)[C@H](NC(=O)c2ccc(N3CCN(CC4CCN(c5ccc6c(c5)C(=O)N(C5CCC(=O)NC5=O)C6=O)CC4)CC3)cc2)C(C)(C)[C@H]1Oc1ccc(C#N)c(Cl)c1 (stereo partly drawn) [Compound 28, N-((1R,3R)-3-(3-Chloro-4-cyanophenoxy)-2,2,4,4-tetramethylcyclobutyl)-4-(4-((1-(2-(2,6-dioxopiperidin-3-yl)-1,3-dioxoisoindolin-5-yl)piperidin-4-yl)methyl)piperazin-1-yl)benzamide]	≤ 3	6	≤ 3	6	modest effect	effective in reducing the levels of AR protein	reduction of AR protein level in VCaP tumor tissue ([5]; daily oral 10 mg/kg for 3 days, 3 and 6 h after last dose): effectively reduces the levels of AR protein; reduction of AR protein level in VCaP tumor tissue ([5]; daily oral 10 mg/kg for 3 days, 24 h after last dose): only a modest effect; maximum weight loss [7]: no more than 5%
CC1(C)[C@H](NC(=O)c2ccc(N3CCC(N4CCN(c5ccc6c(c5)C(=O)N(C5CCC(=O)NC5=O)C6=O)CC4)CC3)cc2)C(C)(C)[C@H]1Oc1ccc(C#N)c(Cl)c1 (stereo partly drawn) [Compound 33, N-((1R,3R)-3-(3-Chloro-4-cyanophenoxy)-2,2,4,4-tetramethylcyclobutyl)-4-(4-(4-(2-(2,6-dioxopiperidin-3-yl)-1,3-dioxoisoindolin-5-yl)piperazin-1-yl)piperidin-1-yl)benzamide]	≤ 3	–	≤ 3	–	–	–	–
CC1(C)[C@H](NC(=O)c2ccc(N3CCC(CN4CCN(c5ccc6c(c5)C(=O)N(C5CCC(=O)NC5=O)C6=O)CC4)CC3)cc2)C(C)(C)[C@H]1Oc1ccc(C#N)c(Cl)c1 (stereo partly drawn) [Compound 34, N-((1R,3R)-3-(3-Chloro-4-cyanophenoxy)-2,2,4,4-tetramethylcyclobutyl)-4-(4-((4-(2-(2,6-dioxopiperidin-3-yl)-1,3-dioxoisoindolin-5-yl)piperazin-1-yl)methyl)piperidin-1-yl)benzamide]	≤ 3	6	≤ 3	6	–	–	–
CC1(C)[C@@H](NC(=O)c2ccc(N3CCN(CC4CCN(c5ccc6c(c5)C(=O)N(C5CCC(=O)NC5=O)C6=O)CC4)CC3)cc2)C[C@@H]1Oc1ccc(C#N)c(Cl)c1 (stereo partly drawn) [Compound 43, N-((1S,3S)-3-(3-Chloro-4-cyanophenoxy)-2,2-dimethylcyclobutyl)-4-(4-((1-(2-(2,6-dioxopiperidin-3-yi)-1,3-dioxoisoindolin-5-yl)-piperidin-4-yl)methyl)piperazin-1-yl)benzamide]	–	–	–	–	–	–	times less potent than compound 28 ([3]; VCaP, AR degradation): approximately 100
CNC(=O)c1ccc(N2C(=S)N(c3ccc(C#N)c(C(F)(F)F)c3)C(=O)C2(C)C)cc1F [enzalutamide, reference compound]	–	–	–	–	–	–	maximum weight loss [7]: no more than 5%
